The text below walks through data of ChEMBL document CHEMBL1250448, “Inhibitor hijacking of Akt activation” (Nat Chem Biol, 2009).

Assay [1] deals with Ribosomal protein S6 kinase alpha-5 (Homo sapiens) (UniProt O75582). Nature of the assay: Inhibition of RPS6KA5 at 1 uM in presence of 10 uM ATP by Select Screen kinase assay relative to untreated control. Put shortly: (§1)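 Commercial SelectScreen profiling panel of 220 purified kinases. Each kinase was tested at a single inhibitor concentration of 1 μM, and activity was expressed as percent inhibition.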

The target of assay [2] is T1, Serine/threonine-protein kinase TAO2 (Homo sapiens) (UniProt Q9UL54).
T1 sequence (whole entry): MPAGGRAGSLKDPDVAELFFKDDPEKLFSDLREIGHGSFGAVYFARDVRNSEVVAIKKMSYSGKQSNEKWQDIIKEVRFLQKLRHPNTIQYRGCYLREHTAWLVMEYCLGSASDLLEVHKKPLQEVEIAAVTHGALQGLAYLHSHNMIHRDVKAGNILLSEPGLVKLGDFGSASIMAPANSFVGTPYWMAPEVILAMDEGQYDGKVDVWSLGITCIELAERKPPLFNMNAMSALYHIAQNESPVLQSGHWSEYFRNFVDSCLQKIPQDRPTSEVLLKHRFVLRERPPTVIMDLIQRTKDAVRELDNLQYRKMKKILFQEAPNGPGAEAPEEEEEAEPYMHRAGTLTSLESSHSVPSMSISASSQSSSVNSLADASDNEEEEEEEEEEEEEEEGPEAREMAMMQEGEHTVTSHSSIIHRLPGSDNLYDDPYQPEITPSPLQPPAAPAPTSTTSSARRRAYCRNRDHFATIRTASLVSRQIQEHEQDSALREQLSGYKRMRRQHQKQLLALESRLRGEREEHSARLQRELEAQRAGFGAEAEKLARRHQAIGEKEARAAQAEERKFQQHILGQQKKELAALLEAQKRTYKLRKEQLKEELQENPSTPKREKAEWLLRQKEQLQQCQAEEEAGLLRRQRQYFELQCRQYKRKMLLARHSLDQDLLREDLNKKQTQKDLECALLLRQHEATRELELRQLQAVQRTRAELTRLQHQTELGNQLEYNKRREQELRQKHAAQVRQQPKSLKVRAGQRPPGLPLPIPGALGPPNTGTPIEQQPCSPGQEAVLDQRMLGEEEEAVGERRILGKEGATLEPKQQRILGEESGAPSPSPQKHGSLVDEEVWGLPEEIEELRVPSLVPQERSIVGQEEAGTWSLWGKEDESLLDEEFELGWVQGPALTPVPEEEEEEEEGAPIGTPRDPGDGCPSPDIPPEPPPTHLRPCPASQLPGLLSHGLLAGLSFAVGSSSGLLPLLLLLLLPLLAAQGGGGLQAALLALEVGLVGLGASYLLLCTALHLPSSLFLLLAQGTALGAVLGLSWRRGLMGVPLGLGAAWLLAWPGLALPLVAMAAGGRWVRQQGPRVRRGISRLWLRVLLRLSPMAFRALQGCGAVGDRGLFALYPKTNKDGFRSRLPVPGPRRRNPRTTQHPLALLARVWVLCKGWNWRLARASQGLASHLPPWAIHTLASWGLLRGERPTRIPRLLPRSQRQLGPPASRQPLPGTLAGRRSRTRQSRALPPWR
Nature of the assay: Inhibition of TAOK2 at 1 uM in presence of 10 uM ATP by Select Screen kinase assay relative to untreated control. In a few lines: as §1

Assay [3] deals with Proto-oncogene tyrosine-protein kinase ROS (Homo sapiens) (UniProt P08922). Nature of the assay: Inhibition of ROS1 at 1 uM in presence of 10 uM ATP by Select Screen kinase assay relative to untreated control. Put shortly:
as §1

Assay [4] addresses T2, Serine/threonine-protein kinase Nek9 (Homo sapiens) (UniProt Q8TD19).
T2 sequence (whole entry): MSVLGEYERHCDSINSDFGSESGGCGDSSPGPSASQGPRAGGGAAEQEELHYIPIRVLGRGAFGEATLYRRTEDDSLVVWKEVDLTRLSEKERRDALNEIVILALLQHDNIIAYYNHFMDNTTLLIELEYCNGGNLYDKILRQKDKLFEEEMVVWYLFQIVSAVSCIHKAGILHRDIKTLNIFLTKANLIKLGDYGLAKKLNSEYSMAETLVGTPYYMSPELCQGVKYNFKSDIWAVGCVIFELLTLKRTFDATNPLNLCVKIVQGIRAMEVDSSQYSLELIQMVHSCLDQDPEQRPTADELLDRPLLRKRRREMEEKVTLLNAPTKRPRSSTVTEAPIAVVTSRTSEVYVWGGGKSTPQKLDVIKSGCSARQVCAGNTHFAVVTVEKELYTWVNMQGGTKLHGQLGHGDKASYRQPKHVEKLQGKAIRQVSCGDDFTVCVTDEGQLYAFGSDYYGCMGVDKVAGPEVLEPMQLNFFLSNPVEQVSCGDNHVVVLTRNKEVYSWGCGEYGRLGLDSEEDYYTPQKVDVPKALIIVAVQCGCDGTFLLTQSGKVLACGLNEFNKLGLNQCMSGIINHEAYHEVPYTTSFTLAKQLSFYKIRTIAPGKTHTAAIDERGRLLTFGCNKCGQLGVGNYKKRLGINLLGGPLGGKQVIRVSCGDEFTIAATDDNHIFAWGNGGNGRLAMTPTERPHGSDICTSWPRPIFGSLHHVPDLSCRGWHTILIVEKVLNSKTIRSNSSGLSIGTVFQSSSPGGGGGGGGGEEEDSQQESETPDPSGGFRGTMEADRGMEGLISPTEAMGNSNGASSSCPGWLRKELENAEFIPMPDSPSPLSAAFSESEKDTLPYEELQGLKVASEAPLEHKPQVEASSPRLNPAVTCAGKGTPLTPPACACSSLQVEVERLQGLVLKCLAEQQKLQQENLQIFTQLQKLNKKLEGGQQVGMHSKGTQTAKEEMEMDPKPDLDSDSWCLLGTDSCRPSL
Nature of the assay: Inhibition of NEK9 at 1 uM in presence of 10 uM ATP by Select Screen kinase assay relative to untreated control. In a few lines:
as §1

In assay [5] the target is Platelet-derived growth factor receptor alpha (Homo sapiens) (UniProt P16234). Nature of the assay: Inhibition of PDGFRalpha at 1 uM in presence of 100 uM ATP by Select Screen kinase assay relative to untreated control. In a few lines: as §1
Sequence of Platelet-derived growth factor receptor alpha (Homo sapiens) (P16234 whole entry): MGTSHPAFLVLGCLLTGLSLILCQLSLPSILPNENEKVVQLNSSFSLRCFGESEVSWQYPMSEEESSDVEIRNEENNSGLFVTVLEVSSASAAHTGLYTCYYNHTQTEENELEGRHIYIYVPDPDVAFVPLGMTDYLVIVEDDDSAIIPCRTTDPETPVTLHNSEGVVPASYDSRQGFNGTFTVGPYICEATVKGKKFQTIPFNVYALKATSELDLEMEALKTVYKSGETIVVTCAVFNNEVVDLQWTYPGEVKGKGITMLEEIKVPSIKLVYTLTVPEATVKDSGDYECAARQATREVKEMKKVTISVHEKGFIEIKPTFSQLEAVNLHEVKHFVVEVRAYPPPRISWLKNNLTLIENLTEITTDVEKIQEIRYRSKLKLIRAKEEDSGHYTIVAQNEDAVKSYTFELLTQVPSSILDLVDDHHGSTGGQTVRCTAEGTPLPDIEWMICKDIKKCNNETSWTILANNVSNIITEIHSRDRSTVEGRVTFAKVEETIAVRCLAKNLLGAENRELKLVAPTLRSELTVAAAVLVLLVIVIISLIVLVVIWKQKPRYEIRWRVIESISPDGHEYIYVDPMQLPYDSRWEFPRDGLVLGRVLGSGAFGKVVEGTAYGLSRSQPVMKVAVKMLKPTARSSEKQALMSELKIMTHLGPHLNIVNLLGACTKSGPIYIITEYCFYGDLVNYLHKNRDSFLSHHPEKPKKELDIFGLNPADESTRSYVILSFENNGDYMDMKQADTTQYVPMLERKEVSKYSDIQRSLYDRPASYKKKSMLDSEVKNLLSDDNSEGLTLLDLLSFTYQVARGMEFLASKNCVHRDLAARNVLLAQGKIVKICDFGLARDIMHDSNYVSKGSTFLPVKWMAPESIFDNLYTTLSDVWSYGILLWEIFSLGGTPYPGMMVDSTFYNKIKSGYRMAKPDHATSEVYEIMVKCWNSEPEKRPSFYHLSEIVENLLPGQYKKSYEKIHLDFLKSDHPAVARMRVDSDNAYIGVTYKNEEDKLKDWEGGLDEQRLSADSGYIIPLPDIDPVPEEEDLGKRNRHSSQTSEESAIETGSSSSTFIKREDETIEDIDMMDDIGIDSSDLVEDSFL

Sequence of Ribosomal protein S6 kinase alpha-5 (Homo sapiens) (O75582 whole entry, looked up): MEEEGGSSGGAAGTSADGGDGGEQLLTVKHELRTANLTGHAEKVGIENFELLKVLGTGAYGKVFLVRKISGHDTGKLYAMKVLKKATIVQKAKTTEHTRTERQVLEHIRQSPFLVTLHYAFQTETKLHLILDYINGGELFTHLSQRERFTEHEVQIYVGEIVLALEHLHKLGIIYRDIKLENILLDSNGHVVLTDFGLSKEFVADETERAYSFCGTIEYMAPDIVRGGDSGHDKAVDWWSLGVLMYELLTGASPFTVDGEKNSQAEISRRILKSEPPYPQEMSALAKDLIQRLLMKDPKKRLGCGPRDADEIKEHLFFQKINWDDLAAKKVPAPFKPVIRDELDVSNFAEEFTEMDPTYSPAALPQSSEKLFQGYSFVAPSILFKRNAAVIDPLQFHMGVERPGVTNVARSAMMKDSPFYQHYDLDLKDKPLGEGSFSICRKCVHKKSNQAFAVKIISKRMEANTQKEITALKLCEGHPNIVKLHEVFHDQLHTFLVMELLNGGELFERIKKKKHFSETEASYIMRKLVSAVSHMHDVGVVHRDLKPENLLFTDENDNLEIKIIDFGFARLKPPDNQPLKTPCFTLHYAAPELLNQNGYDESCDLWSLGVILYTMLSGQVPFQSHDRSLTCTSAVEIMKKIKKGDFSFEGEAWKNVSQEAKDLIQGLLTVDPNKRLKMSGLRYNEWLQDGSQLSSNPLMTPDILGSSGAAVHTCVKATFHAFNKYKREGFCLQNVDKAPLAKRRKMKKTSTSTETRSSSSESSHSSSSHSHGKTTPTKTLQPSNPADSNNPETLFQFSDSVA
Sequence of Proto-oncogene tyrosine-protein kinase ROS (Homo sapiens) (P08922 whole entry): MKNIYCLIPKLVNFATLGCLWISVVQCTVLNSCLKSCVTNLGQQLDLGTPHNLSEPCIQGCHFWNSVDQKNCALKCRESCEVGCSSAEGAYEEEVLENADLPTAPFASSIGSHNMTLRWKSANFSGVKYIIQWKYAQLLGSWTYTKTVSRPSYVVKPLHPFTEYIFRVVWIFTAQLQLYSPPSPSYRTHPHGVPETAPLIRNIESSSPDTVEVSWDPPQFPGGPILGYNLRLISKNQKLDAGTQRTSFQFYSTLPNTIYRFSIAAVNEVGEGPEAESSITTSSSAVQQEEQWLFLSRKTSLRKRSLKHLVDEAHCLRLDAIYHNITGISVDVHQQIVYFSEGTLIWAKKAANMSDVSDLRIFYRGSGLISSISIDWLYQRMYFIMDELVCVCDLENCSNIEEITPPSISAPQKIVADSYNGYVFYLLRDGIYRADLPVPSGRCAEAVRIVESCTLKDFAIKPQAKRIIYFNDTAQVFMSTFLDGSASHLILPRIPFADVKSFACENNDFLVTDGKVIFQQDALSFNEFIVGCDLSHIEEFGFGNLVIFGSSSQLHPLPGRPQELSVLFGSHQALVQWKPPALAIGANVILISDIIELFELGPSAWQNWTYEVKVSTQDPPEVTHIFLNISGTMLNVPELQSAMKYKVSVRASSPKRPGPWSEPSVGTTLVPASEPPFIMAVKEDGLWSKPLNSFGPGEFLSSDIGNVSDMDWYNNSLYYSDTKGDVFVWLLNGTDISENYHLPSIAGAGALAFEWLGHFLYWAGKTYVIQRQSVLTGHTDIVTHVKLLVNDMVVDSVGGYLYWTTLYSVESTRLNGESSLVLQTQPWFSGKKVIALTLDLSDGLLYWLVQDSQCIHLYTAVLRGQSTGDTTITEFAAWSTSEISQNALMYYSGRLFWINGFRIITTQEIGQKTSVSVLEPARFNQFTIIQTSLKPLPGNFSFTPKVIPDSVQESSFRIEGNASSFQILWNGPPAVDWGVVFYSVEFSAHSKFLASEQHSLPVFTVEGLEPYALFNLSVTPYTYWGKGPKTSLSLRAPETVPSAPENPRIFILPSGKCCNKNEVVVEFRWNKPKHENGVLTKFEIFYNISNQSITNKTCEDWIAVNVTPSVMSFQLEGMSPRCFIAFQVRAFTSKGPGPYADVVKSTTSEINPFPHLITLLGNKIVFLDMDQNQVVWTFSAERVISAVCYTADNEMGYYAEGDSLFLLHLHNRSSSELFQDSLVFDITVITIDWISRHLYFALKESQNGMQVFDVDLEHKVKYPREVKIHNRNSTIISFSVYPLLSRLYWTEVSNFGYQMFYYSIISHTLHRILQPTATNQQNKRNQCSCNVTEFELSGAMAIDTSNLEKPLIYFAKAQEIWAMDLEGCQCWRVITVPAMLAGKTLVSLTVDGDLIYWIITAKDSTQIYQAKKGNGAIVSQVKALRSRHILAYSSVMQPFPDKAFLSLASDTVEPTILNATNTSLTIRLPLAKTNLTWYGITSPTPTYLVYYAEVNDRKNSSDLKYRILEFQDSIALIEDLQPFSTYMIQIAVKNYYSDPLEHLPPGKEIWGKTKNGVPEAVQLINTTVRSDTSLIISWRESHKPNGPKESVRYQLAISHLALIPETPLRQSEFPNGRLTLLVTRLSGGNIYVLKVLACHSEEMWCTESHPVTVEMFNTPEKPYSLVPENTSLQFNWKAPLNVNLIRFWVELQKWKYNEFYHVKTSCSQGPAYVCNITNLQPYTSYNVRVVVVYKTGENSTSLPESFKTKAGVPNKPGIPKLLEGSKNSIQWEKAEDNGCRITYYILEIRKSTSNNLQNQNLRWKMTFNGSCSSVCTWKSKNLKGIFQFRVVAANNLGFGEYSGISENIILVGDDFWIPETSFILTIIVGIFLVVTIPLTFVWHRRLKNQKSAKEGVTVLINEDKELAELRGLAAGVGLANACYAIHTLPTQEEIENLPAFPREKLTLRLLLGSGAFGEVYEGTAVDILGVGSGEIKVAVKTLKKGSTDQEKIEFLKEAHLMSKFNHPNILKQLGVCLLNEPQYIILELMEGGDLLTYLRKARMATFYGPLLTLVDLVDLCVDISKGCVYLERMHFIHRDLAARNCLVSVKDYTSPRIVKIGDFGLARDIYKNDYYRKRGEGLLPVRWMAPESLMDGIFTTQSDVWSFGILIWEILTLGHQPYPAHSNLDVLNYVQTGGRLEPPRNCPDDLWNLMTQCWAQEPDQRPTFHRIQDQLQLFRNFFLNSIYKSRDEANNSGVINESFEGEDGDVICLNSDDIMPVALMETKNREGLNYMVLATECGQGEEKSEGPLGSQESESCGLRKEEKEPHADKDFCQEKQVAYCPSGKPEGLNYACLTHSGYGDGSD

Broadly, the inhibition is the drop in the measured response relative to a control, in per cent. On to `O=C(NCCCNc1nc(Nc2cccc(NC(=O)N3CCCC3)c2)ncc1I)c1cccs1`, for which the inhibition in assay [1] was 18%; in assay [2] it was 82%; in assay [3] it was 5%; in assay [4] it was 88%; in assay [5] it was 93%.
For the molecule `COc1ccccc1N1CCN(c2ncnc3[nH]nc(Br)c23)CC1`, the inhibition in assay [1] amounted to 83%; in assay [2] it was 2%; in assay [3], 21%; in assay [4] it was 12%; in assay [5], 3%.
Take `Cc1n[nH]c2ccc(-c3cncc(OC[C@@H](N)Cc4c[nH]c5ccccc45)c3)cc12`: the inhibition in assay [1] came out at 102%; in assay [2], 35%; in assay [3], 17%; in assay [4], 15%; in assay [5] it was 1%.
